{"source": "paper PMC10797327", "about": "(RSC Advances, 2024)", "key": {"IL-1β": {"system": "IL-1β", "assay": "IL-1β production in LPS-stimulated RAW264.7 cells", "type": "cell-based", "settings": "Mus musculus, RAW264.7, 48 h, read-out: IC50 IL-1β", "summary_of_the_method": "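RAW264.7 macrophages stimulated with LPS and cultured for 48 h with test compound. Cytokine production is measured, and IC50 is taken as the concentration that reduces cytokine production by 50%.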"}, "MTT cell viability assay": {"assay": "MTT cell viability assay", "type": "cell-based, murine", "settings": "mouse, RAW264.7 macrophage cells", "summary_of_the_method": "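RAW264.7 cells are cultured with test compound for 48 h, then viability is measured. CC50 is the concentration that reduces viability to 50%.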"}}, "note": "pIC50: −log10 of the molar value.", "data": [{"smiles": "CC(=O)Oc1cccc2c1C(=O)c1c(OC(C)=O)cc(C(=O)O)cc1C2=O", "note": "[Diacerein, diacerein]", "values": [{"measurement": "pIC50", "setting": "IL-1β", "result": 4.58}, {"measurement": "CC50 at 48 h", "setting": "MTT cell viability assay", "result": 151, "unit": "µM"}]}]}
